Assay results collected from several papers.
Lines come from different studies, so protocols differ.
Target: Mitogen-activated protein kinase kinase kinase 2 (MAP3K2, Homo sapiens, UniProt Q9Y2U5)
Sequence (Q9Y2U5 1-619, as in one of the studies): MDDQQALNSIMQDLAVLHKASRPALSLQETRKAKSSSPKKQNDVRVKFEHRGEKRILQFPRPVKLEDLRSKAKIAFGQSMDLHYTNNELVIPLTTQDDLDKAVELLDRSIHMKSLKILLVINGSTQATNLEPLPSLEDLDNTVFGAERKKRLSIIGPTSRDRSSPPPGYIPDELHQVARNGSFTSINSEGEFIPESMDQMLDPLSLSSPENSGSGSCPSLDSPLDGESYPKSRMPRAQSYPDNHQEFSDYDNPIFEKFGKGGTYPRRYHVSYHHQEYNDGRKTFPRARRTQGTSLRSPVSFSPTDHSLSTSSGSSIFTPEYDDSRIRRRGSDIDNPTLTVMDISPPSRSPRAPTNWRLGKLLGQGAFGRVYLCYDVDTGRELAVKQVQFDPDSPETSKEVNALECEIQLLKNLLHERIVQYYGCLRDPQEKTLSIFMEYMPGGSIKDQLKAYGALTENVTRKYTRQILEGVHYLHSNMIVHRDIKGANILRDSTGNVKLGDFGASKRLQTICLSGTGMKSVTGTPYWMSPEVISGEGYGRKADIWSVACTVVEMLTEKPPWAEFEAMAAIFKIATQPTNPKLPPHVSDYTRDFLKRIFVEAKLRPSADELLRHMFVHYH

| SMILES | test | conditions | remaining binding [%] |
| --- | --- | --- | --- |
| N[C@@H]1CCN(c2nccc(-c3cnn4ncccc34)n2)C1 | binding | 1 µM | 100 |
| CCC(=N\O)/C(C)=C/c1ccc(F)cc1 | cell-free assay, competition with immobilised ligand | 1 µM | 85 |
| C=CC(=O)N1CCC(C(=O)NCC(=O)N2CCN(c3nc(-c4cnc(N)nc4C(F)F)nc(N4CCOCC4)n3)CC2)CC1 | binding, competition with immobilised ligand | 1 µM | 69 |
| COc1cnc(Nc2cccc(S(N)(=O)=O)c2)nc1N1CCN(c2ccccc2)CC1 | binding, competition with immobilised ligand | 1 µM | 68 |
| CCCCN(CCCC)C(=O)CN1C[C@@H](c2cc(OC)c3c(c2)OCO3)[C@H](C(=O)O)[C@H]1CC(C)(C)CCC | cell-free assay, competition with immobilised ligand | 1 µM | 84.6 |
| O=C(NCC1CCOCC1)c1n[nH]cc1NC(=O)c1c(F)cccc1F | binding, competition with immobilised ligand | 1 µM | 73 |
| C[C@@H]1CCN(c2nccc(-c3cnn4ncccc34)n2)C1 | binding | 1 µM | 79 |
| O=C(c1ccc(Nc2ncc(Cl)c(-c3cc4ccccc4s3)n2)cc1)N1CCC(N2CCCC2)CC1 | binding, competition with immobilised ligand | 1 µM | 20 |
| c1ccc(N2CCN(Cc3nc4ccccc4[nH]3)CC2)nc1 | binding, competition with immobilised ligand | 1 µM | 100 |
| c1cnn2ncc(-c3ccnc(N4CCC45COC5)n3)c2c1 | binding | 1 µM | 58 |
| O=S(=O)(NC1CCC(c2cc(F)ccc2F)(S(=O)(=O)c2ccc(Cl)cc2)CC1)C(F)(F)F (stereo not drawn) | cell-free assay, competition with immobilised ligand | 1 µM | 98 |
| O=C(c1ccc(Nc2nccc(-c3cc4ccccc4s3)n2)cc1)N1CCC(N2CCCC2)CC1 | binding, competition with immobilised ligand | 1 µM | 43 |
| O=C(O)[C@@H]1[C@@H](Cn2nnc3ccccc3c2=O)CC[C@H]1C(=O)c1ccc(OCCC2CCOCC2)cc1 | cell-free assay, competition with immobilised ligand | 1 µM | 100 |
| Nc1ncc2c(n1)-c1c([nH]c3ccc(C#CC4CC4)cc13)CCCC2 | binding, competition with immobilised ligand | 1 µM | 85 |
| F[C@@H]1CCN(c2nccc(-c3cnn4ncccc34)n2)C1 | binding | 1 µM | 92 |
| COc1cnc(Nc2cccc(S(N)(=O)=O)c2)nc1N1CCN(c2ccccc2)C(=O)C1 | binding, competition with immobilised ligand | 1 µM | 74 |
| COc1ncc2cc3ccccc3nc2c1C#N | cell-free assay, competition with immobilised ligand | 5 µM | 91 |
| COc1ccnn2ncc(-c3ccnc(N(C)C)n3)c12 | binding | 1 µM | 87 |
| Cc1c(NC(=O)c2cc(C(N)=O)nc3cc(F)ccc23)c(C(F)(F)F)nn1Cc1ccc(C(C)(C)C)cc1 | cell-free assay, competition with immobilised ligand | 1 µM | 100 |
| CN(CCCC(F)(F)F)c1nccc(-c2cnn3ncccc23)n1 | binding | 1 µM | 96 |
| Cc1cnc(Nc2ccc(C(=O)N3CCC(N4CCCC4)CC3)cc2)nc1-c1cc2ccccc2s1 | binding, competition with immobilised ligand | 1 µM | 5.1 |
